According to ChEMBL document CHEMBL1130282, “Syntheses and structure-activity relationships of taxoids derived from 14 beta-hydroxy-10-deacetylbaccatin III” (J Med Chem, 1997):

Tests used:
[1] = tested on: MCF7R; test: Growth inhibition of human mammary carcinoma 180 fold resistant to doxorubicin (MCF-7-R) cell line; assay type: functional, cell-based
[2] = tested on: A121; test: Growth inhibition of human ovarian carcinoma (A121) cell line; assay type: functional, cell-based
Procedure, shortened: (§1)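 Cells seeded at 400/well, attached overnight, grown in RPMI-1640 with 5% fetal bovine serum and 5% Nu Serum. Taxanes in DMSO, diluted in medium, 72 h exposure, triplicate wells. Fixed with ice-cold 50% TCA (1 h, 4 °C), stained with 0.4% sulforhodamine B, dye dissolved in 10 mM Tris (pH 10.5), OD 570 nm. IC50 from sigmoid-Emax nonlinear regression, weighted by reciprocal squared predicted effect.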

[3] = tested on: HT-29; test: Growth inhibition of human colon carcinoma (HT-29) cell line; assay type: functional, cell-based; procedure, shortened: as §1
[4] = tested on: A549; test: Growth inhibition of human non-small-lung carcinoma (A549) cell line; assay type: functional, cell-based
[5] = tested on: MCF7; test: Growth inhibition of human mammary carcinoma (MCF-7) cell line; assay type: functional, cell-based; procedure, shortened: as §1
[6] = Ratio of growth inhibition (IC50) of MCF7-R / MCF-7 cell lines; assay type: functional, Homo sapiens

Row | IC50 [1] [nM] | IC50 [3] [nM] | IC50 [4] [nM] | IC50 [5] [nM] | Structure (SMILES) | IC50 [2] [nM] | Ratio [6]
1 | > 1000 | – | – | – | CC(=O)O[C@@]12CO[C@@H]1C[C@H](O)[C@@]1(C)C(=O)[C@H](O)C3=C(C)[C@@H](OC(=O)[C@H](O)[C@@H](NC(=O)OC(C)(C)C)c4ccccc4)[C@H](O)[C@@](O)([C@@H](OC(=O)c4ccccc4)C12)C3(C)C (stereo not given in full) | – | –
2 | 33 | 1.2 | 0.6 | 0.4 | CC(=O)O[C@@]12COC1C[C@H](O)[C@@]1(C)C(=O)[C@H](OC(=O)N(C)C)C3=C(C)[C@@H](OC(=O)[C@H](O)[C@H](C=C(C)C)NC(=O)OC(C)(C)C)[C@@H]4OC(=O)O[C@]4([C@@H](OC(=O)c4ccccc4)C21)C3(C)C (stereo not given in full) | 0.7 | 83
3 | 49 | 0.6 | 0.5 | 0.5 | CC(=O)O[C@H]1C(=O)[C@@]2(C)C([C@H](OC(=O)c3ccccc3)[C@]34OC(=O)O[C@H]3[C@H](OC(=O)[C@H](O)[C@@H](NC(=O)OC(C)(C)C)c3ccco3)C(C)=C1C4(C)C)[C@]1(OC(C)=O)COC1C[C@@H]2O (stereo not given in full) | 0.4 | 96
4 | 135 | 0.6 | 0.5 | 0.5 | CC(=O)O[C@@]12COC1C[C@H](O)[C@@]1(C)C(=O)[C@H](O)C3=C(C)[C@@H](OC(=O)[C@H](O)[C@@H](NC(=O)OC(C)(C)C)c4ccco4)[C@@H]4OC(=O)O[C@]4([C@@H](OC(=O)c4ccccc4)C21)C3(C)C (stereo not given in full) | 0.4 | 270
5 | 321 | 16 | 18 | 3.2 | CCCCCC(=O)N[C@@H](C=C(C)C)[C@@H](O)C(=O)O[C@@H]1C(C)=C2[C@@H](OC(=O)C3CC3)C(=O)[C@@]3(C)C([C@H](OC(=O)c4ccccc4)[C@@]4(OC(=O)O[C@@H]14)C2(C)C)[C@]1(OC(C)=O)COC1C[C@@H]3O (stereo not given in full) | 12 | 100
6 | 265 | 3.8 | 4.4 | 4.2 | CCC[C@H](NC(=O)OC(C)(C)C)[C@@H](O)C(=O)O[C@@H]1C(C)=C2[C@@H](O)C(=O)[C@@]3(C)C([C@H](OC(=O)c4ccccc4)[C@@]4(OC(=O)O[C@@H]14)C2(C)C)[C@]1(OC(C)=O)COC1C[C@@H]3O (stereo not given in full) | 2.1 | 92
7 | 137 | 28 | 25 | 2.1 | C/C=C/C(=O)O[C@H]1C(=O)[C@@]2(C)C([C@H](OC(=O)c3ccccc3)[C@]34OC(=O)O[C@H]3[C@H](OC(=O)[C@H](O)[C@H](C=C(C)C)NC(=O)CCCCC)C(C)=C1C4(C)C)[C@]1(OC(C)=O)COC1C[C@@H]2O (stereo not given in full) | 17 | 65
8 | > 1000 | 24 | 33 | 11 | CC(=O)O[C@@]12COC1C[C@H](O)[C@@]1(C)C(=O)[C@H](O)C3=C(C)[C@@H](OC(=O)[C@H](O)[C@@H](NC(=O)c4ccccc4)c4ccccc4)[C@@H]4OC(=O)O[C@]4([C@@H](OC(=O)c4ccccc4)C21)C3(C)C (stereo not given in full) | 105 | –
9 | 543 | 1.8 | 2.1 | 1.8 | CC(=O)O[C@@]12COC1C[C@H](O)[C@@]1(C)C(=O)[C@H](O)C3=C(C)[C@@H](OC(=O)[C@H](O)[C@@H](NC(=O)OC(C)(C)C)c4ccccc4)[C@@H]4OC(=O)O[C@]4([C@@H](OC(=O)c4ccccc4)C21)C3(C)C (stereo not given in full) | 6.2 | 302
10 | > 1000 | 52 | 51 | 48 | CC(=O)O[C@@]12COC1C[C@H](O)[C@@]1(C)C(=O)[C@H](O)C3=C(C)[C@@H](OC(=O)[C@H](O)[C@H](CC(C)(C)C)NC(=O)OC(C)(C)C)[C@@H]4OC(=O)O[C@]4([C@@H](OC(=O)c4ccccc4)C21)C3(C)C (stereo not given in full) | 106 | –
11 | 295 | 5.1 | 5.5 | 1.7 | CCCCCC(=O)N[C@@H](C=C(C)C)[C@@H](O)C(=O)O[C@@H]1C(C)=C2[C@@H](OC(=O)N(C)C)C(=O)[C@@]3(C)C([C@H](OC(=O)c4ccccc4)[C@@]4(OC(=O)O[C@@H]14)C2(C)C)[C@]1(OC(C)=O)COC1C[C@@H]3O (stereo not given in full) | 4.8 | –
12 | 385 | 3.4 | 1.8 | 2.7 | CC(=O)O[C@@]12COC1C[C@H](O)[C@@]1(C)C(=O)[C@H](O)C3=C(C)[C@@H](OC(=O)[C@H](O)[C@H](CC(C)C)NC(=O)OC(C)(C)C)[C@@H]4OC(=O)O[C@]4([C@@H](OC(=O)c4ccccc4)C21)C3(C)C (stereo not given in full) | 1 | –
13 | > 1000 | 157 | 389 | 13 | CCCCCC(=O)N[C@@H](c1ccccc1)[C@@H](O)C(=O)O[C@@H]1C(C)=C2[C@@H](O)C(=O)[C@@]3(C)C([C@H](OC(=O)c4ccccc4)[C@@]4(OC(=O)O[C@@H]14)C2(C)C)[C@]1(OC(C)=O)COC1C[C@@H]3O (stereo not given in full) | 330 | –
14 | 201 | 4.8 | 4.7 | 4.6 | CCC[C@H](NC(=O)OC(C)(C)C)[C@@H](O)C(=O)O[C@@H]1C(C)=C2[C@@H](OC(C)=O)C(=O)[C@@]3(C)C([C@H](OC(=O)c4ccccc4)[C@@]4(OC(=O)O[C@@H]14)C2(C)C)[C@]1(OC(C)=O)COC1C[C@@H]3O (stereo not given in full) | 2.3 | 44
15 | 17 | 1.5 | 0.5 | 0.4 | C/C=C/C(=O)O[C@H]1C(=O)[C@@]2(C)C([C@H](OC(=O)c3ccccc3)[C@]34OC(=O)O[C@H]3[C@H](OC(=O)[C@H](O)[C@H](C=C(C)C)NC(=O)OC(C)(C)C)C(C)=C1C4(C)C)[C@]1(OC(C)=O)COC1C[C@@H]2O (stereo not given in full) | 0.8 | 43
